Data on eleven compounds can be found in ChEMBL document CHEMBL1132939, “Design and synthesis of trans-N-[4-[2-(6-cyano-1,2,3, 4-tetrahydroisoquinolin-2-yl)ethyl]cyclohexyl]-4-quinolinecarboxamide (SB-277011): A potent and selective dopamine D(3) receptor antagonist with high oral bioavailability and CNS penetration in the rat” (J Med Chem, 2000).

One data set concerns the target D(2) dopamine receptor (Homo sapiens, UniProt P14416). Put plainly: Binding affinity for human Dopamine receptor D2 expressed in CHO cells. The class given is cell-based.
The next data set addresses D(3) dopamine receptor (Homo sapiens, UniProt P35462). The experiment in a line: Binding affinity for human Dopamine receptor D3 expressed in CHO cells. The format is cell-based.
Data set [1] is described as follows: Oral bioavailability in rat. The following applies: in vivo.
Data set [2] deals with 5-hydroxytryptamine receptor 1D (Homo sapiens, UniProt P28221). Put plainly: Binding activity against human 5-hydroxytryptamine 1D receptor.
In data set [3] the target is 5-hydroxytryptamine receptor 1B (Homo sapiens, UniProt P28222). Put plainly: Binding activity against human 5-hydroxytryptamine 1B receptor. The essentials:
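Radioligand competition binding to human receptor, run by a procedure described in an earlier paper. Binding curves were fitted with an iterative four-parameter logistic model to give IC50, which was then converted to pKi.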

Data set [4] is described as follows: Compound was evaluated for Blood clearance in rat. The following applies: whole blood.
In a further data set the target is Cytochrome P450 2D6 (Homo sapiens, UniProt P10635). The experiment in a line: Inhibition of cytochrome P450 2D6. The class given is ADME.
A short description of data set [5]: Compound was evaluated for its Half life in rat. The following applies: in vivo.

Some results are limits rather than exact numbers.

Sequence of 5-hydroxytryptamine receptor 1D (P28221 whole entry): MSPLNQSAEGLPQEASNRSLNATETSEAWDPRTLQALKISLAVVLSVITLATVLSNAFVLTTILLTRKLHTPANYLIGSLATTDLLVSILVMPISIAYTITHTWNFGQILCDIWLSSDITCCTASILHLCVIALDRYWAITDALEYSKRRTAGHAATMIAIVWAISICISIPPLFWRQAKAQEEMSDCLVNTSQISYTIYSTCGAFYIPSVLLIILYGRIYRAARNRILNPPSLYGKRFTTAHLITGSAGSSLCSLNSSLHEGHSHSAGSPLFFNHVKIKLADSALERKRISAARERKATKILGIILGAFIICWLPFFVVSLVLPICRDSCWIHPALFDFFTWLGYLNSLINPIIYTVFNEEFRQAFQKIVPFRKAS
Sequence of D(2) dopamine receptor (P14416 whole entry): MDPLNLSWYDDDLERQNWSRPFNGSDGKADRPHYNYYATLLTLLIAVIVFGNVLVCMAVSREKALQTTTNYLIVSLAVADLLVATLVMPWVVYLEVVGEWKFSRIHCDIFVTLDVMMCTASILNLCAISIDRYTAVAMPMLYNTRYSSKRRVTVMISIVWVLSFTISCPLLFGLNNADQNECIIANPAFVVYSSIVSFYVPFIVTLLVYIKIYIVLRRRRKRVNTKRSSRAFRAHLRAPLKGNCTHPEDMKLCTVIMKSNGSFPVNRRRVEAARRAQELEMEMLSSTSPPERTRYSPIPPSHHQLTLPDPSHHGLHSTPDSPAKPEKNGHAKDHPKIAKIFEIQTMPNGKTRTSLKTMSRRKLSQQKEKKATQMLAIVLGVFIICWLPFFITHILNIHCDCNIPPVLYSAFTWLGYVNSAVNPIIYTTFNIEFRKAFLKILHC
Sequence of D(3) dopamine receptor (P35462 whole entry): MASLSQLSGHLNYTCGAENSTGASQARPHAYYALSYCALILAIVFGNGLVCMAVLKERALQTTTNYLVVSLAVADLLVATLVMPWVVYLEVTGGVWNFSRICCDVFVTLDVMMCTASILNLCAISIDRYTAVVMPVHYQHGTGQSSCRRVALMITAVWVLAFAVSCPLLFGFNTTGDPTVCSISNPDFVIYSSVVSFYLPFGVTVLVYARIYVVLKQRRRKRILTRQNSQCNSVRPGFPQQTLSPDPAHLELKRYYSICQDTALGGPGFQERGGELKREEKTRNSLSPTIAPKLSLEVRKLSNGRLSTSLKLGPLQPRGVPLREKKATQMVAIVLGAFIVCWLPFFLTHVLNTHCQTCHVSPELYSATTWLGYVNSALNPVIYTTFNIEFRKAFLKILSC
Sequence of 5-hydroxytryptamine receptor 1B (P28222 whole entry): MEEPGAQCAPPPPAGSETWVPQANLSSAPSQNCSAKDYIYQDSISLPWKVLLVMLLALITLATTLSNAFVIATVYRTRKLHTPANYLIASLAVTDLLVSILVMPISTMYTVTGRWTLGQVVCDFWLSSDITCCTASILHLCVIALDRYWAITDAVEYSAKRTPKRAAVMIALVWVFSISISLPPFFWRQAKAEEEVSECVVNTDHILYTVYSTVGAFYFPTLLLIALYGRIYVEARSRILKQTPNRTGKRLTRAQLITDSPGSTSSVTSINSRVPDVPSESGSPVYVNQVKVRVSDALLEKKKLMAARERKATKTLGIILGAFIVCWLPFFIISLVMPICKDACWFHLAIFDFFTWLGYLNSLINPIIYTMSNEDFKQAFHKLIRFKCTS
Sequence of Cytochrome P450 2D6 (P10635 whole entry): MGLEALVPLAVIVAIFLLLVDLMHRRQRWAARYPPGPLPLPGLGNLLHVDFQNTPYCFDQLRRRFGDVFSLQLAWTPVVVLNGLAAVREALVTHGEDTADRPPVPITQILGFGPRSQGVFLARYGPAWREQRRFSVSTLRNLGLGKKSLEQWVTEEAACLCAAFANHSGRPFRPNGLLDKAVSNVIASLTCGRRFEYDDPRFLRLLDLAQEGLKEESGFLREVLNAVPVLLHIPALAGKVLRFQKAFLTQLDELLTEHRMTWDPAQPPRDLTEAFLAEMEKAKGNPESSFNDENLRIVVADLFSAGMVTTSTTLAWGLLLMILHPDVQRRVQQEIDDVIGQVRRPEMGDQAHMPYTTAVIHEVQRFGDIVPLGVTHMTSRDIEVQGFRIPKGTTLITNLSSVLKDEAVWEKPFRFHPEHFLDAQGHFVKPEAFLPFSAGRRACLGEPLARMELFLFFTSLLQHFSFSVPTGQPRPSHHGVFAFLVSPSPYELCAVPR

The Ki is a dissociation constant, usually derived from enzyme kinetics or from competition with a known ligand. Read a low Ki as tighter binding. Turning to `N#Cc1ccc2c(c1)CN(CC[C@H]1CC[C@H](NC(=O)/C=C/c3c[nH]c4ccccc34)CC1)CC2`, the Ki was 126 nM at D(2) dopamine receptor and 3.16 nM on D(3) dopamine receptor.

The bioavailability is the share of a dose that reaches the circulation, judged against a reference dose that is usually intravenous. As usually defined, the clearance is the rate of elimination divided by the concentration. Low readings indicate a low capacity for elimination, high ones a high capacity for elimination. A word on the IC50: it is the concentration that gives 50% inhibition. Usually half-life stands for how long it takes for the measured level to halve. Low values mean rapid decline, high ones slow decline. The compound `Cl.N#Cc1ccc2c(c1)CN(CC[C@H]1CC[C@H](NC(=O)c3cc4ccccc4[nH]3)CC1)CC2` came in with a bioavailability in data set [1] of 43%. Besides, the figures for the Ki in data set [2] and in data set [3] were 100 nM and 631 nM, respectively. Also, the clearance in data set [4] is 6 mL/min/kg. Besides, the 50% inhibitory concentration (IC50) against Cytochrome P450 2D6 was found to be 800 nM. The half-life in data set [5] is 6.3 h.

Turning to `N#Cc1ccc2c(c1)CCN(CC[C@H]1CC[C@H](NC(=O)c3ccc4ccccc4c3)CC1)C2`, the Ki on D(2) dopamine receptor was 1580 nM; in data set [2] it was 100 nM; in data set [3] it was greater than 10000 nM; on D(3) dopamine receptor it was 10 nM.

In general, Inhibition refers to the percentage by which the read-out fell short of the control. Lower therefore signals a response near the control. Take `Cl.N#Cc1ccc2c(c1)CCN(CC[C@H]1CC[C@H](NC(=O)c3cc4ccccc4[nH]3)CC1)C2`: the Ki is 794 nM at D(2) dopamine receptor and 15.8 nM on D(3) dopamine receptor. At Cytochrome P450 2D6, the Inhibition is 17%.

Regarding `N#Cc1ccc2c(c1)CN(CC[C@H]1CC[C@H](NC(=O)/C=C/c3ccccc3)CC1)CC2`, the Ki at D(2) dopamine receptor is 158 nM; in data set [2], 100 nM; in data set [3] it was 158 nM; on D(3) dopamine receptor it was 1.26 nM.

Turning to `N#Cc1ccc2c(c1)CCN(CC[C@H]1CC[C@H](NC(=O)c3cccc4ccccc34)CC1)C2`, the Ki at D(2) dopamine receptor was 398 nM; at D(3) dopamine receptor, 7.94 nM.

Compound `CS(=O)(=O)c1cccc(/C=C/C(=O)N[C@H]2CC[C@H](CCN3CCc4cc(C#N)ccc4C3)CC2)c1.Cl` came in with a bioavailability in data set [1] of 45%. The Ki at D(2) dopamine receptor was 316 nM; in data set [2], 3980 nM; in data set [3] it was 6310 nM; on D(3) dopamine receptor it was 5.01 nM.

With `N#Cc1ccc2c(c1)CCN(CC[C@H]1CC[C@H](NC(=O)/C=C/c3ccc(F)cc3)CC1)C2`, the Ki at D(2) dopamine receptor is 200 nM; in data set [2] it was 631 nM; in data set [3], greater than 10000 nM; on D(3) dopamine receptor, 3.16 nM.

Consider `N#Cc1ccc2c(c1)CCN(CC[C@H]1CC[C@H](NC(=O)/C=C/c3ccccc3)CC1)C2`, for which the Ki at D(2) dopamine receptor is 200 nM; in data set [2], 316 nM; in data set [3], 1000 nM; at D(3) dopamine receptor it was 3.16 nM.

`O=C(/C=C/c1c[nH]c2ccccc12)NCCCCN1CCc2ccc(OS(=O)(=O)C(F)(F)F)cc2C1`: the Ki in data set [2] is 63.1 nM; in data set [3] it was 100 nM.

Take `N#Cc1ccc2c(c1)CN(CCCCNC(=O)/C=C/c1c[nH]c3ccccc13)CC2`: the inhibitory constant (Ki) at D(2) dopamine receptor is 794 nM; in data set [2], 251 nM; in data set [3] it was 158 nM; at D(3) dopamine receptor, 12.6 nM.
